Reference: ChEMBL document CHEMBL5532690, “Antitubercular activity of 2-mercaptobenzothiazole derivatives targeting Mycobacterium tuberculosis type II NADH dehydrogenase” (RSC Med Chem, 2024)
Converted amounts (≈) assume the structure as drawn. The source made the active and inactive calls. The rule behind the calls is not given here.

Legend:
[1] = tested on: Mycobacterium tuberculosis; assay: Antitubercular activity against Mycobacterium tuberculosis H37Ra measured after 10 days by liquid broth microdilution assay; format: functional; conditions: 240 h, time 10 day
How it was run: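 Broth microdilution in 7H9 with 0.2% glycerol, 0.05% Tween 80 and 10% ADS. Mid-log cultures (OD600 0.4–0.6) were diluted to OD600 0.005 (1.0 × 10^6 CFU ml−1) and added to two-fold serial compound dilutions. Plates were incubated at 37 °C for 10 days and read visually. MIC was the lowest concentration with no turbidity.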

[2] = tested on: Mycobacterium tuberculosis; assay: Antitubercular activity against Mycobacterium tuberculosis H37Rv mc2 6230 measured after 10 days by liquid broth microdilution assay; format: functional; conditions: H37Rv mc2 6230, 240 h, time 10 day
How it was run: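 Broth microdilution in 7H9 with glycerol, ADS and 0.05% tyloxapol, supplemented with L-methionine, L-leucine (50 mg L−1 each), L-arginine (200 mg L−1) and D-pantothenate (24 mg L−1). Inoculum was diluted to OD600 0.005 (1.0 × 10^6 CFU ml−1) and added to two-fold serial dilutions. After 10 days at 37 °C, MIC was the lowest concentration without visible turbidity.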

[3] = tested on: Mycobacterium tuberculosis; assay: Antitubercular activity against Mycobacterium tuberculosis H37Ra assessed as inhibition of intracellular ATP synthesis incubated for 24 hrs by BacTiter-Glo microbial cell viability assay; format: functional, organism-based
How it was run: (§1)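 Mid-log cultures were adjusted to OD600 0.05 and exposed to compounds at 37 °C for 24 h. BacTiter-Glo reagent was then added for 12 min and luminescence was read. H37Ra and BCG were grown in 7H9 with glycerol, Tween 80 and ADS. mc2 6230 was grown with tyloxapol plus methionine, leucine, arginine and pantothenate. Values are the mean of triplicates.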

[4] = tested on: Mycobacterium tuberculosis; assay: Antitubercular activity against Mycobacterium tuberculosis H37Rv mc2 6230 assessed as inhibition of intracellular ATP synthesis incubated for 24 hrs by BacTiter-Glo microbial cell viability assay; format: functional, organism-based; conditions: H37Rv mc2 6230, 24 h; how it was run: as §1
[5] = Cytotoxicity against human HepG2 cells assessed as reduction in cell viability by MTT assay; format: toxicity, cell-based
How it was run: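 HepG2 cells in DMEM with 10% FBS, streptomycin, penicillin, 10 mM HEPES and 2 mM L-glutamine were seeded at 1 × 10^4 cells/well and incubated for 24 h (37 °C, 5% CO2). […] two-fold dilutions spanning 1000–0.48 μg ml−1 were applied. MTT (2.5 mg ml−1 in PBS) was added; formazan was dissolved in DMSO and read at 570 nm. CC50 = 50% viability loss. Triplicates.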

[6] = Selectivity index, ratio of CC50 for cytotoxicity against human HepG2 cells to MIC90 for antitubercular activity against Mycobacterium tuberculosis; format: toxicity, cell-based; conditions: read-out: Selectivity Index
How it was run: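 Selectivity index calculated as HepG2 MTT CC50 divided by MIC90.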

[7] = tested on: Mycobacterium tuberculosis; assay: Bactericidal activity against Mycobacterium tuberculosis H37Rv mc2 6230 assessed as reduction in bacterial load at 4 times MIC measured after 5 days; format: functional, organism-based; conditions: time 5.0 day
[8] = tested on: Mycobacterium tuberculosis; assay: Bactericidal activity against Mycobacterium tuberculosis H37Rv mc2 6230 assessed as reduction in bacterial load measured after 5 days; format: functional, organism-based; conditions: time 5.0 day
How it was run: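 Mid-log bacilli in supplemented 7H9 were adjusted to OD600 0.005 and exposed to a range of concentrations for 5 days at 37 °C. Cultures were 10-fold serially diluted and spotted on 7H10 agar, which was incubated for 3–4 weeks for CFU counts. MBC90 was a 90% fall from the initial inoculum. Triplicates; Student's t-test.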

Question: Which MIC90 [1] does the source give for `O=C(CSc1nc2ccccc2c(=O)[nH]1)NC1CCCCC1` here?
Answer: 0.5 µg/mL (≈ 1.58 µM)

Question: What about the MIC90 [2] of the same molecule?
Answer: 0.5 µg/mL (≈ 1.58 µM)

Question: And the IC50 [3]?
Answer: 8.55 µg/mL (≈ 26.9 µM)

Question: And the IC50 [4]?
Answer: 2.23 µg/mL (≈ 7.01 µM)

Question: What about the CC50 [5] of the same molecule?
Answer: 48.8 µg/mL (≈ 154 µM)

Question: And the selectivity ratio [6]?
Answer: 391

Question: Which MIC90 [1] does the source give for `O=C(CSc1nc2c(ccc3ccccc32)s1)NC1CCCCC1` here?
Answer: 128 µg/mL (≈ 359 µM)

Question: What about the MIC90 [2] of the same molecule?
Answer: 128 µg/mL (≈ 359 µM)

Question: And the IC50 [3]?
Answer: 36.6 µg/mL (≈ 103 µM)

Question: What about the IC50 [4] of the same molecule?
Answer: 33 µg/mL (≈ 92.5 µM)

Question: For `O=C(CSc1nc2ccc(Cl)cc2s1)NC1CCCCC1`, which MIC90 [1] is on record?
Answer: 32 µg/mL (≈ 93.9 µM)

Question: What about the MIC90 [2] of the same molecule?
Answer: 16 µg/mL (≈ 46.9 µM)

Question: What about the IC50 [3] of the same molecule?
Answer: 48.6 µg/mL (≈ 143 µM)

Question: And the IC50 [4]?
Answer: 38.2 µg/mL (≈ 112 µM)

Question: What does the source list for `Cc1cc(C)c2nc(SCC(=O)NC3CCCCC3)sc2c1`?
Answer: MIC90 [1]: 8 µg/mL (≈ 23.9 µM); MIC90 [2]: 8 µg/mL (≈ 23.9 µM); IC50 [3]: 16.3 µg/mL (≈ 48.7 µM); IC50 [4]: 16.3 µg/mL (≈ 48.7 µM); CC50 [5]: 247 µg/mL (≈ 739 µM); Activity [7]: Active; selectivity ratio [6]: 15.4; Activity [8]: Dose-Dependent Effect

Question: With `CO[C@H]1/C=C/O[C@@]2(C)Oc3c(C)c(O)c4c(O)c(c(/C=N/N5CCN(C)CC5)c(O)c4c3C2=O)NC(=O)/C(C)=C\C=C\[C@H](C)[C@H](O)[C@@H](C)[C@@H](O)[C@@H](C)[C@H](OC(C)=O)[C@@H]1C` [RIFAMPIN] as the molecule, how does the MIC90 [1] read?
Answer: 0.015 µg/mL (≈ 0.0182 µM)

Question: What about the MIC90 [2] of the same molecule?
Answer: 0.03 µg/mL (≈ 0.0365 µM)

Question: For `O=C(CSc1nc2ccc(Br)cc2s1)NC1CCCCC1`, which MIC90 [1] is on record?
Answer: 64 µg/mL (≈ 166 µM)

Question: And the MIC90 [2]?
Answer: 32 µg/mL (≈ 83 µM)

Question: What about the IC50 [3] of the same molecule?
Answer: 34.4 µg/mL (≈ 89.2 µM)

Question: And the IC50 [4]?
Answer: 49.8 µg/mL (≈ 129 µM)

Question: Which MIC90 [1] does the source give for `O=C(CSc1nc2ccc(C(F)(F)F)cc2s1)NC1CCCCC1` here?
Answer: 32 µg/mL (≈ 85.5 µM)

Question: And the MIC90 [2]?
Answer: 64 µg/mL (≈ 171 µM)

Question: What about the IC50 [3] of the same molecule?
Answer: 30.9 µg/mL (≈ 82.5 µM)

Question: And the IC50 [4]?
Answer: 51 µg/mL (≈ 136 µM)

Question: Which MIC90 [1] does the source give for `NNC(=O)c1ccncc1` [ISONIAZID] here?
Answer: 0.015 µg/mL (≈ 0.109 µM)

Question: What about the MIC90 [2] of the same molecule?
Answer: 0.06 µg/mL (≈ 0.438 µM)

Question: Which MIC90 [1] does the source give for `O=C(CSc1nc2c(Br)cc(C(F)(F)F)cc2s1)NC1CCCCC1` here?
Answer: 64 µg/mL (≈ 141 µM)

Question: What about the MIC90 [2] of the same molecule?
Answer: 64 µg/mL (≈ 141 µM)

Question: What about the IC50 [3] of the same molecule?
Answer: 25.7 µg/mL (≈ 56.7 µM)

Question: And the IC50 [4]?
Answer: 56 µg/mL (≈ 124 µM)

Question: What does the source list for `O=C(CSc1nc2ccc(F)cc2s1)NC1CCCCC1`?
Answer: MIC90 [1]: 16 µg/mL (≈ 49.3 µM); MIC90 [2]: 4 µg/mL (≈ 12.3 µM); IC50 [3]: 36.5 µg/mL (≈ 113 µM); IC50 [4]: 56.9 µg/mL (≈ 175 µM)

Question: For `O=C(CSc1nc2c(Br)cc(OC(F)(F)F)cc2s1)NC1CCCCC1`, which MIC90 [1] is on record?
Answer: 128 µg/mL (≈ 273 µM)

Question: What about the MIC90 [2] of the same molecule?
Answer: 128 µg/mL (≈ 273 µM)

Question: What about the IC50 [3] of the same molecule?
Answer: 36.6 µg/mL (≈ 77.9 µM)

Question: And the IC50 [4]?
Answer: 35.8 µg/mL (≈ 76.3 µM)

Question: With `O=C(CSc1nc2ccc(OC(F)(F)F)cc2s1)NC1CCCCC1` as the molecule, how does the MIC90 [1] read?
Answer: 64 µg/mL (≈ 164 µM)

Question: And the MIC90 [2]?
Answer: 32 µg/mL (≈ 82 µM)

Question: And the IC50 [3]?
Answer: 23.4 µg/mL (≈ 59.9 µM)

Question: And the IC50 [4]?
Answer: 66.2 µg/mL (≈ 170 µM)

Question: Which results are given for `C=C(C)[C@H]1Cc2c(ccc3c2O[C@@H]2COc4cc(OC)c(OC)cc4[C@@H]2C3=O)O1` [ROTENONE]?
Answer: MIC90 [1]: > 64 µg/mL; MIC90 [2]: > 64 µg/mL

Question: Which MIC90 [1] does the source give for `O=C(CSc1nc2c(Br)cc(F)cc2s1)NC1CCCCC1` here?
Answer: 8 µg/mL (≈ 19.8 µM)

Question: And the MIC90 [2]?
Answer: 8 µg/mL (≈ 19.8 µM)

Question: What about the IC50 [3] of the same molecule?
Answer: 18.7 µg/mL (≈ 46.3 µM)

Question: What about the IC50 [4] of the same molecule?
Answer: 14.7 µg/mL (≈ 36.4 µM)

Question: What about the CC50 [5] of the same molecule?
Answer: 89.4 µg/mL (≈ 222 µM)

Question: What about the Activity [7] of the same molecule?
Answer: Active

Question: What about the selectivity ratio [6] of the same molecule?
Answer: 5.58

Question: And the Activity [8]?
Answer: Dose-Dependent Effect

Question: Which MIC90 [1] does the source give for `CC(C)/N=c1\cc2n(-c3ccc(Cl)cc3)c3ccccc3nc-2cc1Nc1ccc(Cl)cc1` [CLOFAZIMINE] here?
Answer: 0.25 µg/mL (≈ 0.528 µM)

Question: What about the MIC90 [2] of the same molecule?
Answer: 0.25 µg/mL (≈ 0.528 µM)

Question: And the CC50 [5]?
Answer: 49 µg/mL (≈ 104 µM)

Question: And the selectivity ratio [6]?
Answer: 223

Question: With `Cc1ccc2nc(SCC(=O)NC3CCCCC3)sc2c1` as the molecule, how does the MIC90 [1] read?
Answer: 32 µg/mL (≈ 99.8 µM)

Question: What about the MIC90 [2] of the same molecule?
Answer: 32 µg/mL (≈ 99.8 µM)

Question: And the IC50 [3]?
Answer: 14.1 µg/mL (≈ 43.9 µM)

Question: What about the IC50 [4] of the same molecule?
Answer: 34.9 µg/mL (≈ 109 µM)

Question: For `O=C(CSc1nc2ccc([N+](=O)[O-])cc2s1)NC1CCCCC1`, which MIC90 [1] is on record?
Answer: 16 µg/mL (≈ 45.5 µM)

Question: And the MIC90 [2]?
Answer: 16 µg/mL (≈ 45.5 µM)

Question: What about the IC50 [3] of the same molecule?
Answer: 36.3 µg/mL (≈ 103 µM)

Question: What about the IC50 [4] of the same molecule?
Answer: 24.4 µg/mL (≈ 69.6 µM)

Question: Which MIC90 [1] does the source give for `CC(C)c1ccc2nc(SCC(=O)NC3CCCCC3)sc2c1` here?
Answer: 4 µg/mL (≈ 11.5 µM)

Question: And the MIC90 [2]?
Answer: 4 µg/mL (≈ 11.5 µM)

Question: What about the IC50 [3] of the same molecule?
Answer: 9.35 µg/mL (≈ 26.8 µM)

Question: What about the IC50 [4] of the same molecule?
Answer: 9.35 µg/mL (≈ 26.8 µM)

Question: What about the CC50 [5] of the same molecule?
Answer: 423 µg/mL (≈ 1210 µM)

Question: What about the Activity [7] of the same molecule?
Answer: Active

Question: And the selectivity ratio [6]?
Answer: 26.5

Question: And the Activity [8]?
Answer: Dose-Dependent Effect

Question: For `CC/C(=C(\c1ccccc1)c1ccc(OCCN(C)C)cc1)c1ccccc1` [TAMOXIFEN], which CC50 [5] is on record?
Answer: 6.15 µg/mL (≈ 16.6 µM)

Question: With `O=C(CSc1nc2ccccc2s1)NC1CCCCC1` as the molecule, how does the MIC90 [1] read?
Answer: 64 µg/mL (≈ 209 µM)

Question: And the MIC90 [2]?
Answer: 64 µg/mL (≈ 209 µM)

Question: And the IC50 [3]?
Answer: 26.6 µg/mL (≈ 86.9 µM)

Question: And the IC50 [4]?
Answer: 40.6 µg/mL (≈ 133 µM)
